Converted amounts (≈) assume the structure as drawn.
Key:
Human alphaherpesvirus 1 = assay: Antiviral activity against HSV1 infected in african green monkey Vero cells after 6 hrs by plaque reduction assay; format: functional; set-up: scale not given: the % may be the effect or the level left
In short: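 Modified plaque reduction in 96-well trays with no thickening overlay. Compounds dissolved in DMSO and diluted into medium, then serially diluted and added in triplicate to confluent Vero monolayers. Titred HSV-1 added in medium with 10% calf serum. Incubated 6 h at 37 °C, 5% CO2. Cells fixed with 3.7% formaldehyde and examined visually. The end-point concentration was taken from the dilution series.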

Vero = assay: Cytotoxicity against african green monkey Vero cells assessed as loss of monolayer present around the plaques; format: cell-based; details: Chlorocebus sabaeus
In short: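 Vero monolayers in serial-dilution trays with HSV-1, run in triplicate, 6 h at 37 °C, 5% CO2. Cells fixed with 3.7% formaldehyde and examined visually. IC50 is the concentration giving about 50% loss of the monolayer around HSV-1 plaques.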

[1] = test system: Human immunodeficiency virus 1; assay: Antiviral activity against HIV1 infected in human CEM cells assessed as protection against virus-induced cytopathic effect after 6 days by XTT assay; format: functional, organism-based; details: Human immunodeficiency virus 1, CCRF-CEM, 144 h
In short: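 CEM T4 lymphocytes received serially diluted compounds (DMSO stock diluted 1:100 in medium, 1:200 final dilution), then HIV-1. Incubated 6 days at 37 °C, 5% CO2. Formazan read spectrophotometrically after XTT, with microscopic check for viable cells. EC50 is the concentration giving 50% protection against the HIV cytopathic effect. AZT-treated wells served as positive control.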

CCRF-CEM = assay: Cytotoxicity against […] human CEM cells after 6 days by XTT assay; format: cell-based; details: 144 h
In short: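 Uninfected CEM cultures given serial compound dilutions (DMSO, 1:200 final dilution). Incubated 6 days at 37 °C, 5% CO2, then read by XTT formazan. IC50 is the molar concentration causing 50% inhibition of cell growth.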

[2] = Therapeutic index, ratio of IC50 for human CEM cells to EC50 for HIV1; format: cell-based, CCRF-CEM; details: read-out: Ratio IC50/EC50
In short: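 CEM T4 lymphocytes, with or without HIV-1, were incubated with serially diluted compounds (DMSO solution diluted 1:100 in medium; 1:200 final dilution after cells and virus were added) at 37 °C in 5% CO2 for 6 days. Controls were untreated and AZT-treated. Read-out was XTT formazan, measured spectrophotometrically plus microscopy. EC50 is 50% protection from cytopathic effect; IC50 is 50% growth inhibition in uninfected cultures.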

Escherichia coli [3] = assay: Antibacterial activity against Escherichia coli MTCC 41 after 12 to 16 hrs by turbidity assay; format: functional
In short: (§1)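 Broth dilution MIC in LB broth. Tubes inoculated, incubated 12–16 h and scored by eye for turbidity (growth) versus clear (no growth).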

Escherichia coli [4] = assay: Antibacterial activity against Escherichia coli MTCC 41 at 128 mg/ml after 16 hrs by disk diffusion test; format: functional; set-up: dose or concentration left out as unconfirmed; details: MTCC 41, 16 h, read-out: IZ
Escherichia coli [5] = assay: Antibacterial activity against Escherichia coli MTCC 41 at 64 mg/ml after 16 hrs by disk diffusion test; format: functional; set-up: dose or concentration left out as unconfirmed; details: MTCC 41, 16 h, read-out: IZ
Staphylococcus aureus [6] = assay: Antibacterial activity against Staphylococcus aureus MTCC 1144 after 12 to 16 hrs by turbidity assay; format: functional; in short: as §1
Staphylococcus aureus [7] = assay: Antibacterial activity against Staphylococcus aureus MTCC 1144 at 128 mg/ml after 16 hrs by disk diffusion test; format: functional; set-up: dose or concentration left out as unconfirmed; details: MTCC 1144, 16 h, read-out: IZ
Staphylococcus aureus [8] = assay: Antibacterial activity against Staphylococcus aureus MTCC 1144 at 64 mg/ml after 16 hrs by disk diffusion test; format: functional; details: MTCC 1144, 16 h, read-out: IZ
In short: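 Disk diffusion (zone of inhibition). Bacterial isolate spread evenly over an agar plate. A filter disk carrying a known amount of compound was placed on the surface and the compound left to diffuse. The inhibition zone in the lawn was read after 16 h incubation.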

Pseudomonas putida [9] = assay: Antibacterial activity against ampicillin-resistant Pseudomonas putida MTCC 1072 after 12 to 16 hrs by turbidity assay; format: functional; in short: as §1
Pseudomonas putida [10] = assay: Antibacterial activity against ampicillin-resistant Pseudomonas putida MTCC 1072 at 128 mg/ml after 16 hrs by disk diffusion test; format: functional; set-up: dose or concentration left out as unconfirmed; details: MTCC 1072, 16 h, read-out: IZ
Pseudomonas putida [11] = assay: Antibacterial activity against ampicillin-resistant Pseudomonas putida MTCC 1072 at 64 mg/ml after 16 hrs by disk diffusion test; format: functional; set-up: dose or concentration left out as unconfirmed; details: MTCC 1072, 16 h, read-out: IZ

Structure (SMILES)	Activity (Human alphaherpesvirus 1) [%]	IC50 (Vero) [µM]	EC50 [1] [µM]	IC50 (CCRF-CEM) [µM]	selectivity ratio [2]	MIC (Escherichia coli [3]) [µg/mL]	zone of inhibition (Escherichia coli [4]) [mm]	zone of inhibition (Escherichia coli [5]) [mm]	MIC (Staphylococcus aureus [6]) [µg/mL]	zone of inhibition (Staphylococcus aureus [7]) [mm]	zone of inhibition at 64000 µg/mL (Staphylococcus aureus [8]) [mm]	MIC (Pseudomonas putida [9]) [µg/mL]	zone of inhibition (Pseudomonas putida [10]) [mm]	zone of inhibition (Pseudomonas putida [11]) [mm]
CC(=O)c1nn(-c2ccc(Cl)cc2)c2nc3sc4c(c3c(=S)n12)CCCCC4	0	0.07	> 100	> 100	> 1	–	–	–	–	–	–	–	–	–
CSc1nc2sc3c(c2c(=S)[nH]1)CCCCC3	0	0.45	> 100	> 100	> 1	128 (≈ 453 µM)	> 3	< 1	128 (≈ 453 µM)	> 3	> 2	128 (≈ 453 µM)	> 3	< 1
OC[C@H]1O[C@@H](Sc2nc3sc4c(c3c(=S)[nH]2)CCCCC4)[C@H](O)[C@@H](O)[C@H]1O	0	0.38	> 100	> 100	> 1	–	–	–	–	–	–	–	–	–
CC1(C)S[C@@H]2[C@H](NC(=O)[C@H](N)c3ccccc3)C(=O)N2[C@H]1C(=O)O [AMPICILLIN]	–	–	–	–	–	16 (≈ 45.8 µM)	> 5	> 5	–	> 5	> 5	> 256	0	0
CC(=O)c1nn(-c2ccc([N+](=O)[O-])cc2)c2nc3sc4c(c3c(=S)n12)CCCC4	–	–	–	–	–	64 (≈ 150 µM)	> 3	> 3	> 128	> 2	> 2	128 (≈ 301 µM)	> 3	> 2
CC(=O)OC[C@H]1O[C@@H](Sc2nc3sc4c(c3c(=S)[nH]2)CCCC4)[C@@H](OC(C)=O)[C@@H]1OC(C)=O	0	1.39	> 100	> 100	> 1	64 (≈ 125 µM)	> 3	> 3	64 (≈ 125 µM)	> 3	> 3	128 (≈ 250 µM)	> 3	< 1
S=c1[nH]c(=S)c2c3c(sc2[nH]1)CCCCC3	0	0.09	> 100	5.25	> 19.1	64 (≈ 238 µM)	> 3	> 3	> 128	> 2	> 2	128 (≈ 477 µM)	> 3	> 2
S=c1c2c3c(sc2nc2n(-c4ccccc4)nc(-c4ccccc4)n12)CCCC3	–	–	–	–	–	128 (≈ 309 µM)	> 3	< 1	128 (≈ 309 µM)	> 3	< 1	128 (≈ 309 µM)	> 3	< 1
CSc1nc2sc3c(c2c(=S)[nH]1)CCCC3	0	0.64	> 100	> 100	> 1	128 (≈ 477 µM)	> 3	< 1	128 (≈ 477 µM)	> 3	< 1	128 (≈ 477 µM)	> 3	< 1

Source: ChEMBL document CHEMBL1240504, “Synthesis of substituted thieno[2,3-d]pyrimidine-2,4-dithiones and their S-glycoside analogues as potential antiviral and antibacterial agents” (Eur J Med Chem, 2010)
